Calls of active or inactive are those of the source. The rule behind the calls is not given here.
Tests used:
SK-OV-3 = test: Cytotoxicity against human SKOV3 cells assessed as growth inhibition after 72 hrs by MTT assay; conditions: SK-OV-3, 72 h
[1] = target: Calcium/calmodulin-dependent protein kinase type IV (Homo sapiens, UniProt Q16566); test: Inhibition of CAMK4 (unknown origin)
HeLa = test: Cytotoxicity against human HeLa cells assessed as growth inhibition after 72 hrs by MTT assay; assay type: functional, cell-based
In short: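 MTT viability assay with serial inhibitor dilutions for 72 h at 37 °C, then MTT for 2–4 h and OD read at 570 nm. Leukemia lines were seeded at (1–4) × 10⁴ cells/well and lysed with 20% acidified SDS. Adherent lines were seeded at (2–5) × 10³ cells/well, dosed after 24 h and dissolved in DMSO. Triplicate; mean ± SD.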

[2] = target: Serine/threonine-protein kinase PAK 4 (Homo sapiens, UniProt O96013); test: Inhibition of PAK4 (unknown origin)
In short: (§1)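 Single selected panel of recombinant human protein kinases, screened in vitro. The value reported is the IC50 against each kinase.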

LoVo = test: Cytotoxicity against human LoVo cells assessed as growth inhibition after 72 hrs by MTT assay
HCT-116 = test: Cytotoxicity against human HCT116 cells assessed as growth inhibition after 72 hrs by MTT assay; conditions: HCT-116, 72 h
Jurkat = test: Cytotoxicity against human Jurkat cells assessed as growth inhibition after 72 hrs by MTT assay
TT = test: Cytotoxicity against human TT cells assessed as growth inhibition after 72 hrs by MTT assay
MV4-11 [3] = test: Induction of apoptosis in human MV4-11 cells assessed as late apoptotic cells at 0.01 uM after 24 hrs by annexin V-FITC/propidium iodide staining-based FACS flow cytometric analysis (reference value: 4.28%); assay type: functional
Aurora kinase A = Aurora kinase A (Homo sapiens, UniProt O14965); test: Inhibition of aurora-A (unknown origin)
MV4-11 [4] = test: Antitumor activity against human MV4-11 cells xenografted in mouse at 5 mg/kg/day, po after 18 days; assay type: functional, organism-based
In short: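 MV4-11 sc xenograft mice dosed daily by mouth once tumors reached about 400 mm³, three mice per group; tumor volume followed.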

[5] = target: Platelet-derived growth factor receptor beta (Homo sapiens, UniProt P09619); test: Inhibition of PDGFRbeta (unknown origin); in short: as §1
HL-60 = test: Cytotoxicity against human HL60 cells assessed as growth inhibition after 72 hrs by MTT assay; conditions: HL-60, 72 h
MV4-11 [6] = test: Induction of apoptosis in human MV4-11 cells assessed as early apoptotic cells at 0.03 uM after 24 hrs by annexin V-FITC/propidium iodide staining-based FACS flow cytometric analysis (reference value: 1.61%); assay type: functional
[7] = target: Vascular endothelial growth factor receptor 2 (Homo sapiens, UniProt P35968); test: Inhibition of VEGFR2 (unknown origin)
[8] = target: T1, Receptor-type tyrosine-protein kinase FLT3 (Homo sapiens, UniProt P36888); test: Inhibition of FLT3 in human MV4-11 cells assessed as inhibition of STAT5 phosphorylation after 20 hrs by Western blotting analysis; assay type: cell-based
T1 sequence (P36888 whole entry): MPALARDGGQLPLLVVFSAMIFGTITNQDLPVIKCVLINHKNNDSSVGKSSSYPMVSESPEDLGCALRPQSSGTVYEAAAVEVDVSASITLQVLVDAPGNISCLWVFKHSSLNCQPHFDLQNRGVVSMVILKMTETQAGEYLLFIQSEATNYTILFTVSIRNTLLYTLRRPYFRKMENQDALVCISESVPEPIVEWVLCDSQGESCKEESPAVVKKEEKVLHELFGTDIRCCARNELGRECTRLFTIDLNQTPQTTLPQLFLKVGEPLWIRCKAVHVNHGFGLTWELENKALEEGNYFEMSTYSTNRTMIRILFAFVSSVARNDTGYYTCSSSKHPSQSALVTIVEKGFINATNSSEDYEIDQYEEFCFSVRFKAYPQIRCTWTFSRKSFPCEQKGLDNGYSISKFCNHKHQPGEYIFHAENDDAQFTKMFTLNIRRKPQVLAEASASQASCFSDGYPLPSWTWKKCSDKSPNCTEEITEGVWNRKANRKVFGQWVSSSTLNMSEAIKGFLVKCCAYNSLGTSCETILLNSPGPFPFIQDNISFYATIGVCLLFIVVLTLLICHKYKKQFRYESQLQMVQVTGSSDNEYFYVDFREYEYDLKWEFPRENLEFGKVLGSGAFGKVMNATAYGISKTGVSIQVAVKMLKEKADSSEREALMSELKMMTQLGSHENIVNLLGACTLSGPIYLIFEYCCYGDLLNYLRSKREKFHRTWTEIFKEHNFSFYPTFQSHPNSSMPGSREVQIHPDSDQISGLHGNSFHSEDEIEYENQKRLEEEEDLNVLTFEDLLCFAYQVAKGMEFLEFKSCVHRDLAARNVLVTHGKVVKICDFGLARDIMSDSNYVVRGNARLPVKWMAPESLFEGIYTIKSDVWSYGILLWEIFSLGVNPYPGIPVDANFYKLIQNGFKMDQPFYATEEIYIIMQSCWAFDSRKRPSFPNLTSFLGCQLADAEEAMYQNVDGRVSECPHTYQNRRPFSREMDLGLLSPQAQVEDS

MV4-11 [9] = test: Induction of apoptosis in human MV4-11 cells assessed as early apoptotic cells at 0.001 uM after 24 hrs by annexin V-FITC/propidium iodide staining-based FACS flow cytometric analysis (reference value: 1.61%); assay type: functional
[10] = Inhibition of ERK (unknown origin); set-up: species or system Homo sapiens
[11] = target: Platelet-derived growth factor receptor alpha (Homo sapiens, UniProt P16234); test: Inhibition of PDGFRalpha (unknown origin)
Mus musculus = test: Toxicity in NOD-SCID mouse xenografted with FLT3-ITD-positive human MV4-11 cells assessed as body weight loss at 1 to 10 mg/kg/day, po administered 18 days measured every 3 days for 18 days; assay type: organism-based; set-up: route oral; conditions: in vivo, 432 h
In short: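 NOD-SCID mice, 5–6 weeks old, received 100 μL of MV4-11 cells sc (1 × 10⁸/mL in serum-free medium). At 300–500 mm³ tumors, mice were grouped (six per group) and gavaged once daily for 18 days at 1, 3 or 10 mg/kg/d. Vehicle was 12.5% castor oil, 12.5% ethanol and 75% water. Body weights were tracked; tumors were measured every 3 d.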

MKN-45 = test: Cytotoxicity against human MKN45 cells assessed as growth inhibition after 72 hrs by MTT assay; conditions: MKN-45, 72 h
[12] = target: Fibroblast growth factor receptor 2 (Homo sapiens, UniProt P21802); test: Inhibition of FGFR2 (unknown origin)
[13] = target: Mast/stem cell growth factor receptor Kit (Homo sapiens, UniProt P10721); test: Inhibition of c-Kit (unknown origin)
MV4-11 [14] = test: Induction of apoptosis in human MV4-11 cells assessed as late apoptotic cells at 0.003 uM after 24 hrs by annexin V-FITC/propidium iodide staining-based FACS flow cytometric analysis (reference value: 4.28%); assay type: functional
MV4-11 [15] = test: Induction of apoptosis in human MV4-11 cells assessed as early apoptotic cells at 0.01 uM after 24 hrs by annexin V-FITC/propidium iodide staining-based FACS flow cytometric analysis (reference value: 1.61%); assay type: functional

Platelet-derived growth factor receptor beta, sequence (P09619 whole entry): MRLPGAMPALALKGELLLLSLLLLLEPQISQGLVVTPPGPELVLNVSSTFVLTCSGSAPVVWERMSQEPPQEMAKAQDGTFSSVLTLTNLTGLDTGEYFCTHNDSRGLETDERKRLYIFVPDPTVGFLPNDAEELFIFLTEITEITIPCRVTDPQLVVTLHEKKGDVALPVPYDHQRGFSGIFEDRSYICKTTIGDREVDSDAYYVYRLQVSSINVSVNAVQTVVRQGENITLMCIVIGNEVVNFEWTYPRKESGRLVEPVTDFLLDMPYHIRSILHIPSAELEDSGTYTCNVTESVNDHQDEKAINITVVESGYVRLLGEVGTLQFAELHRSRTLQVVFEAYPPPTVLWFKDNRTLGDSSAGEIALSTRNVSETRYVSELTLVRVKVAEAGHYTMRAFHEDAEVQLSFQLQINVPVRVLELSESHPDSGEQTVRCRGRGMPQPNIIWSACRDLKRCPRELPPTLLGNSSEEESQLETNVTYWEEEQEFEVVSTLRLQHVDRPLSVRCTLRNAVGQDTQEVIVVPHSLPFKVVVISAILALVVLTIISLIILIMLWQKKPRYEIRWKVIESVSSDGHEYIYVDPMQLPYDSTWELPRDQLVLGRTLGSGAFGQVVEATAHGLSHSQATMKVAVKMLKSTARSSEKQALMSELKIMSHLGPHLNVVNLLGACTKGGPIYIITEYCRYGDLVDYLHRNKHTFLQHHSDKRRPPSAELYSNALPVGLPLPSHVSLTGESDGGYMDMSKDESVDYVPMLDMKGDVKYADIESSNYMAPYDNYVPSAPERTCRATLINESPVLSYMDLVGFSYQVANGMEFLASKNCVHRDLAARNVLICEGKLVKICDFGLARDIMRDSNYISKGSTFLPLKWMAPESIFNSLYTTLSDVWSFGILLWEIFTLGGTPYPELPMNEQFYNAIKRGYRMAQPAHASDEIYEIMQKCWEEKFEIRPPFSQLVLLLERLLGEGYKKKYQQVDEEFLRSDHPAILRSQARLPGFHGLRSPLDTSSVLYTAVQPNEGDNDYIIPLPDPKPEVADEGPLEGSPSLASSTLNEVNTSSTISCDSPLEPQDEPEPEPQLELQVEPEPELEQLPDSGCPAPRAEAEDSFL
Fibroblast growth factor receptor 2, sequence (P21802 whole entry): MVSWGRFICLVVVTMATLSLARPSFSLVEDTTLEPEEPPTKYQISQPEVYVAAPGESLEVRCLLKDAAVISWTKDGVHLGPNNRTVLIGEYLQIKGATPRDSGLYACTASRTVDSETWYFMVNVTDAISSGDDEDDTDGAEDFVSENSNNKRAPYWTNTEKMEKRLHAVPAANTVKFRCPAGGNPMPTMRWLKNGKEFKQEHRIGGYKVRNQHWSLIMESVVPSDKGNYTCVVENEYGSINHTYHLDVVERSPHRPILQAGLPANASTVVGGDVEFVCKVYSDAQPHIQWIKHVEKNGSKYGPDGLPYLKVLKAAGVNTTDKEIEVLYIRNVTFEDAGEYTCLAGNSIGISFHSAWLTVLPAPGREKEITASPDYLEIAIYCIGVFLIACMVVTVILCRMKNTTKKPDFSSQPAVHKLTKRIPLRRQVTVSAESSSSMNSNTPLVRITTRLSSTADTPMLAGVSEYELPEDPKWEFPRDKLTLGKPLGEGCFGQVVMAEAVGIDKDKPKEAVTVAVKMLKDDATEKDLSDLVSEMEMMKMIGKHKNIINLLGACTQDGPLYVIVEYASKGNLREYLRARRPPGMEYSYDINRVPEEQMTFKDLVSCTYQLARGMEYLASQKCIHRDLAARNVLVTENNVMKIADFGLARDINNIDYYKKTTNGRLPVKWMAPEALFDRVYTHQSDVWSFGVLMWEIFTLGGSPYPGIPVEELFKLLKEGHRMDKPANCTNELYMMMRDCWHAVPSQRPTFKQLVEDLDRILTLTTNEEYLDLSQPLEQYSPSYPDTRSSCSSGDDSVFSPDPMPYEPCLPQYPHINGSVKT
Aurora kinase A, sequence (O14965 whole entry): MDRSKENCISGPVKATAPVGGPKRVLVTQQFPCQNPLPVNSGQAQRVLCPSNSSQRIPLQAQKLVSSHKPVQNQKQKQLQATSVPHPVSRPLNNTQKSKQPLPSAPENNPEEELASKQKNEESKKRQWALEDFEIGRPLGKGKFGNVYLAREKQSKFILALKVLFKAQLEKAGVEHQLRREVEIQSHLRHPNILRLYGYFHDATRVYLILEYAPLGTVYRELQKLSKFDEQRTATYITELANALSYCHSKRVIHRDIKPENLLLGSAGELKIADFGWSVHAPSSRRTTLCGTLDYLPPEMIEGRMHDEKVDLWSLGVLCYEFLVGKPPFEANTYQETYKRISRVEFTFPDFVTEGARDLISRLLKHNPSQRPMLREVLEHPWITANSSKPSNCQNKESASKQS
Serine/threonine-protein kinase PAK 4, sequence (O96013 whole entry): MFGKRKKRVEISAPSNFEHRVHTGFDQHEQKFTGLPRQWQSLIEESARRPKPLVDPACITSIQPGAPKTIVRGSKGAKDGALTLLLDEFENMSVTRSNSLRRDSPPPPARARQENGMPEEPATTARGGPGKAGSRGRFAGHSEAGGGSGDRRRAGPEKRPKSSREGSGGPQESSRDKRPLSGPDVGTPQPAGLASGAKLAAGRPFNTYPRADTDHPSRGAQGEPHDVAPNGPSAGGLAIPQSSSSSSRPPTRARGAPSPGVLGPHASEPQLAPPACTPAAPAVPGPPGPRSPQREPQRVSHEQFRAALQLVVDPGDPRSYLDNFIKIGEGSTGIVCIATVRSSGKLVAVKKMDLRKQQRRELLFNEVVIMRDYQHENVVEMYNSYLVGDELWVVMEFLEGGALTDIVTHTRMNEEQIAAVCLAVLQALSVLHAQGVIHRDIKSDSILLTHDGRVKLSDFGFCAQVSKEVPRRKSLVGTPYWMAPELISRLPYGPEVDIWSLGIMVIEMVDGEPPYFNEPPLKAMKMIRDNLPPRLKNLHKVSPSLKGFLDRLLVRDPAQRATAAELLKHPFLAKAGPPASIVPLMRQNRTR
Vascular endothelial growth factor receptor 2, sequence (P35968 whole entry): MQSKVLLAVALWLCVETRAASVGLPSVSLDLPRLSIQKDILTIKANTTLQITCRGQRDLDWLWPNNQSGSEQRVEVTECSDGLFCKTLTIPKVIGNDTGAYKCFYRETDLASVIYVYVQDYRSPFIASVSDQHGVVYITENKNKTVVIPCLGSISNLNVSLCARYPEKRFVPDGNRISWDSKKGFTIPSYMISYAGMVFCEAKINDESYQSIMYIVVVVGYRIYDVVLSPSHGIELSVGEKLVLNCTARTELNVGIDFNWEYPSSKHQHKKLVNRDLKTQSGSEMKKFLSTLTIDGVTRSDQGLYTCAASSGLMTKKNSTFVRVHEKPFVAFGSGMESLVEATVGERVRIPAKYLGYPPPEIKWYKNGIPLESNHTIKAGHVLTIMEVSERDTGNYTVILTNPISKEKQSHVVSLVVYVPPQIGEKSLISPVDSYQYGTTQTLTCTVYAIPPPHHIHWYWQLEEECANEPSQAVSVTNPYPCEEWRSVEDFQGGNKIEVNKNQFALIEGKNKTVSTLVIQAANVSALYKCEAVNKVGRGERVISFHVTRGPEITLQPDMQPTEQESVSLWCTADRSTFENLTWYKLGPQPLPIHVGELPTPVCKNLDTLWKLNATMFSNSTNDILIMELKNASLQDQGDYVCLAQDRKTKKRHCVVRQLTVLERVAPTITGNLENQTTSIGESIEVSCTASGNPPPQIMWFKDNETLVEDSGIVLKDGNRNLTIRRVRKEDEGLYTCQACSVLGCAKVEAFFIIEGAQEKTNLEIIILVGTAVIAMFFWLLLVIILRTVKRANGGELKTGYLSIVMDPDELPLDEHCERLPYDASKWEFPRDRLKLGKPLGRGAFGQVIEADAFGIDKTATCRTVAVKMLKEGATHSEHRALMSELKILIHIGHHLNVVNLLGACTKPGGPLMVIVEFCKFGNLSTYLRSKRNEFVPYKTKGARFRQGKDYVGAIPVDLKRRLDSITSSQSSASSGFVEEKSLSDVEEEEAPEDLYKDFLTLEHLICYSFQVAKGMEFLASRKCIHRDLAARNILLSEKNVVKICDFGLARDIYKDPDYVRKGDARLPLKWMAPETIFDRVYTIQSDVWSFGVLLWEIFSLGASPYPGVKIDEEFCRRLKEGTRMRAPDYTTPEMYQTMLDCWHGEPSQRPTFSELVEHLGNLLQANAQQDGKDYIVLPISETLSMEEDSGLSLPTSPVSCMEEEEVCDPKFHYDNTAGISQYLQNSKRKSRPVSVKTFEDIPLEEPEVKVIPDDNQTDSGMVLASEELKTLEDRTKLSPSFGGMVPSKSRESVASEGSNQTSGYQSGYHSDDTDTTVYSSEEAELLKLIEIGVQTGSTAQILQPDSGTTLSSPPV
Calcium/calmodulin-dependent protein kinase type IV, sequence (Q16566 whole entry): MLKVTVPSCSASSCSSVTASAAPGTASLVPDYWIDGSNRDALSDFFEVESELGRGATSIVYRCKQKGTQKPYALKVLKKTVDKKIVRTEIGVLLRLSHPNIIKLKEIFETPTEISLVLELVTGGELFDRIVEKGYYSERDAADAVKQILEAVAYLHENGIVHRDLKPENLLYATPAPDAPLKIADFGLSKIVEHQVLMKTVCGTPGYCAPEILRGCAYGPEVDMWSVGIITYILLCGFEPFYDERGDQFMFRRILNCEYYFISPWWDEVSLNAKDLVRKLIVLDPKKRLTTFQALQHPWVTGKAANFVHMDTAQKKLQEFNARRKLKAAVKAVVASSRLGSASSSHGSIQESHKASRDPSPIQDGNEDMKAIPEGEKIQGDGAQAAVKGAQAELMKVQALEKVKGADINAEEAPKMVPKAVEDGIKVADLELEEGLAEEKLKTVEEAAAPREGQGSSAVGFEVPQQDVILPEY

**Q.** What does the source list for O=C(Nc1ccc(Oc2ncnc3[nH]ncc23)cc1)Nc1ccc(Cl)c(C(F)(F)F)c1?
**A.** IC50 (SK-OV-3): > 10 µM; IC50 [1]: > 10 µM; IC50 (HeLa): > 10 µM; IC50 [2]: > 10 µM; IC50 (LoVo): > 10 µM; IC50 (HCT-116): > 10 µM; IC50 (Jurkat): 8.72 µM; IC50 (TT): 3.42 µM; Activity (MV4-11 [3]): 9.64%; IC50 (Aurora kinase A): > 10 µM; Activity (MV4-11 [4]): Active; IC50 [5]: 0.408 µM; IC50 (HL-60): > 10 µM; Activity (MV4-11 [6]): 8.93%; IC50 [7]: 0.012 µM; IC50 [8]: 0.003 µM; Activity (MV4-11 [9]): 4.15%; IC50 [10]: > 10 µM; IC50 [11]: 0.223 µM; Activity (Mus musculus): Non-toxic; IC50 (MKN-45): 8.23 µM; IC50 [12]: 1.81 µM; IC50 [13]: 0.507 µM; Activity (MV4-11 [14]): 7.11%; Activity (MV4-11 [15]): 5.88%

— ChEMBL document CHEMBL2331331 (J Med Chem, 2013)
